Key:
HepG2 = assay: Cytotoxicity against human HepG2 cells harboring A16-CD81EGFP assessed as cell viability after 48 hrs by bioluminescence assay; type: cell-based; conditions: HepG2, 48 h
Method in brief: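 HepG2-A16-CD81EGFP cells, 3 × 10^3 per well, seeded 24 h ahead in DMEM with 5% FBS. Viability read by bioluminescence after 48 h and fitted by four-parameter regression; puromycin control.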

Plasmodium falciparum [1] = assay: Antimalarial activity against asexual blood stage Plasmodium falciparum Dd2 infected in human erythrocytes after 72 hrs by SYBR green 1 dye based fluorescence assay; type: functional, cell-based; conditions: Dd2, 72 h
Plasmodium falciparum [2] = assay: Inhibition of schizont stage Plasmodium falciparum 20S proteasome beta5 subunit using suc-LLVY-AMC as substrate at 50 nM after 60 to 120 mins by fluorescence assay relative to control
Method in brief: (§1)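 Pf20S enriched from asynchronous parasite lysate by two-step chromatography; human constitutive 20S from a commercial source. Enzymes at 0.29 nM with 25 μM Suc-LLE-AMC, Suc-LRR-AMC or Suc-LLVY-AMC in 20 mM Tris pH 7.5, 0.02% SDS. Inhibitor and substrate added together; AMC release rate (Ex 340/Em 465) taken from 60–120 min against DMSO.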

Plasmodium falciparum [3] = assay: Inhibition of early trophozoite stage Plasmodium falciparum 20S proteasome beta5 subunit using suc-LLVY-AMC as substrate at 95 nM after 4 hrs by fluorescence assay relative to control
Method in brief: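 Sorbitol-synchronized early trophozoites at 5% parasitemia exposed to 95 nM inhibitor for 4 h, then washed and lysed. 15 μg total protein assayed with 25 μM Suc-LLVY-AMC in Tris pH 7.5/0.02% SDS buffer; AMC release compared against DMSO-treated cells.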

[4] = biological target: T1, constitutive 20S proteasome beta5 subunit (Proteasome Macropain subunit MB1) (Homo sapiens, UniProt P28074); assay: Inhibition of human constitutive 20S proteasome beta5 subunit using suc-LLVY-AMC as substrate at 50 nM after 60 to 120 mins by fluorescence assay relative to control; conditions: probe suc-LLVY-AMC; method in brief: as §1
T1 sequence (P28074 whole entry): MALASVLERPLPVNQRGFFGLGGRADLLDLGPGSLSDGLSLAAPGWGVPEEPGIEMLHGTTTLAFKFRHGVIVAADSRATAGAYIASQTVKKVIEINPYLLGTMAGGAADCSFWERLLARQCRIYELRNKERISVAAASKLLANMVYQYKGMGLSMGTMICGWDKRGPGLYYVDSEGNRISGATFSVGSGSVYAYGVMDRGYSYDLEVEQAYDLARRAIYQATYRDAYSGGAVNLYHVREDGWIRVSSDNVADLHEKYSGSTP

Plasmodium falciparum [5] = assay: Inhibition of schizont stage Plasmodium falciparum 20S proteasome beta2 subunit using z-LRR-AMC as substrate at 150 nM after 60 to 120 mins by fluorescence assay relative to control
Plasmodium falciparum [6] = assay: Growth inhibition of Plasmodium falciparum Dd2 infected in human erythrocytes at 0.5 to 1 nM after 72 hrs by SYBR green 1 dye based fluorescence assay relative to control; type: cell-based; conditions: Dd2, 72 h, read-out: GI
Plasmodium falciparum [7] = assay: Inhibition of schizont stage Plasmodium falciparum 20S proteasome beta1 subunit using z-LLE-AMC as substrate at 150 nM after 60 to 120 mins by fluorescence assay relative to control
[8] = biological target: T2, 20S proteasome beta5 subunit (Proteasome Macropain subunit MB1) (Homo sapiens, UniProt P28074); assay: Inhibition of human 20S proteasome beta5 subunit using suc-LLVY-AMC as substrate at 150 nM after 60 to 120 mins by fluorescence assay relative to control; conditions: probe suc-LLVY-AMC; method in brief: as §1
T2 sequence (P28074 whole entry): T1 sequence (P28074 whole entry)

[9] = biological target: T3, Proteasome Macropain subunit MB1 (Homo sapiens, UniProt P28074); assay: Irreversible inhibition of human 20S proteasome beta5 subunit using suc-LLVY-AMC as substrate after 4 hrs at 30 mins time interval by fluorescence assay
T3 sequence (P28074 whole entry): T1 sequence (P28074 whole entry)

Plasmodium falciparum [10] = assay: Inhibition of schizont stage Plasmodium falciparum 20S proteasome beta5 using suc-LLVY-AMC as substrate at 150 nM after 60 to 120 mins by fluorescence assay relative to control
Plasmodium falciparum [11] = assay: Antimalarial activity against stage V gametocytes of Plasmodium falciparum NF54 infected in human erythrocytes after 72 hrs by mitotracker red based […] assay; type: functional, cell-based; conditions: NF54, 72 h
Plasmodium falciparum [12] = assay: Inhibition of schizont stage Plasmodium falciparum 20S proteasome beta1 subunit using z-LLE-AMC as substrate at 450 nM after 60 to 120 mins by fluorescence assay relative to control
Plasmodium falciparum [13] = assay: Inhibition of schizont stage Plasmodium falciparum 20S proteasome using suc-LLVY-AMC as substrate at 450 nM after 60 to 120 mins relative to control
Plasmodium falciparum [14] = assay: Inhibition of schizont stage Plasmodium falciparum 20S proteasome beta2 subunit using z-LRR-AMC as substrate at 450 nM after 60 to 120 mins by fluorescence assay relative to control

Compound	IC50 (HepG2) [nM]	IC50 (Plasmodium falciparum [1]) [nM]	inhibition (Plasmodium falciparum [2]) [%]	inhibition (Plasmodium falciparum [3]) [%]	further results
CCCCCC(=O)N[C@@H](Cc1c[nH]c2ccccc12)C(=O)N[C@@H](Cc1c[nH]c2ccccc12)C(=O)N[C@@H](CC(C)C)C(=O)[C@@]1(C)CO1	11.7	3.7	–	–	–
CCCCCC(=O)N[C@H](Cc1ccncc1)C(=O)N[C@@H](CCCC)C(=O)N[C@@H](CC(C)C)C(=O)[C@@]1(C)CO1	< 0.283	21.8	–	–	–
CCCCCC(=O)N[C@@H](Cc1c[nH]c2ccccc12)C(=O)N[C@@H](Cc1c[nH]c2ccccc12)C(=O)N[C@@H](Cc1ccccc1)C(=O)[C@@]1(C)CO1	346	9.38	10 to 47	40 to 60	–
CCCCCC(=O)N[C@H](Cc1c[nH]c2ccccc12)C(=O)N[C@@H](CCCC)C(=O)N[C@@H](CC(C)C)C(=O)[C@@]1(C)CO1	915	2.92	10 to 47	40 to 60	inhibition at 0.05 µM [4]: ≤ 10%
CCCCCC(=O)N[C@H](Cc1ccc(N)cc1)C(=O)N[C@@H](Cc1ccc(N)cc1)C(=O)N[C@@H](CC(C)C)C(=O)[C@@]1(C)CO1	0.91	59.6	–	–	–
CCCCCC(=O)N[C@@H](Cc1ccc(N)cc1)C(=O)N[C@@H](CCCC)C(=O)N[C@@H](Cc1ccccc1)C(=O)[C@@]1(C)CO1	3410	81.8	10 to 47	40 to 60	–
CCCCCC(=O)N[C@@H](Cc1ccc(NC(=O)OC(C)(C)C)cc1)C(=O)N[C@@H](CCCC)C(=O)N[C@@H](Cc1ccccc1)C(=O)[C@@]1(C)CO1	478	5.45	10 to 47	40 to 60	–
CCCCCC(=O)NC(Cc1ccc(NC(=O)OC(C)(C)C)cc1)C(=O)N[C@@H](Cc1ccc(NC(=O)OC(C)(C)C)cc1)C(=O)N[C@@H](Cc1ccccc1)C(=O)[C@@]1(C)CO1 (single isomer, unassigned)	45.7	12.2	–	–	–
CCCCCC(=O)N[C@@H](Cc1ccccc1)C(=O)N[C@@H](CCCC)C(=O)N[C@@H](Cc1ccccc1)C(=O)[C@@]1(C)CO1	30.8	6.7	–	–	–
CCCCCC(=O)N[C@@H](Cc1c[nH]c2ccccc12)C(=O)N[C@@H](CCCC)C(=O)N[C@@H](Cc1ccccc1)C(=O)[C@@]1(C)CO1	6.41	9.77	–	–	–
CCCCCC(=O)N[C@H](C(=O)N[C@@H](CCS(C)(=O)=O)C(=O)N[C@@H](CC(C)C)C(=O)[C@@]1(C)CO1)C(C)C	–	–	10 to 47	40 to 60	inhibition (Plasmodium falciparum [5]): 29%; inhibition at up to 0.001 µM (Plasmodium falciparum [6]): < 10%; inhibition (Plasmodium falciparum [7]): 16%; inhibition at 0.15 µM [8]: 98%; inhibition at 0.05 µM [4]: 97%; Ki [9]: 375 nM; inhibition (Plasmodium falciparum [10]): 45%
CCCCCC(=O)N[C@@H](Cc1ccncc1)C(=O)N[C@@H](CCCC)C(=O)N[C@@H](CC(C)C)C(=O)[C@@]1(C)CO1	< 0.283	3.28	–	–	–
CCCCCC(=O)N[C@@H](Cc1ccc(NC(=O)OC(C)(C)C)cc1)C(=O)N[C@@H](CCCC)C(=O)N[C@@H](CC(C)C)C(=O)[C@@]1(C)CO1	80.2	5.55	–	–	–
CCCCCC(=O)N[C@@H](Cc1ccc(N)cc1)C(=O)N[C@@H](CCCC)C(=O)N[C@@H](CC(C)C)C(=O)[C@@]1(C)CO1	6.32	5.99	–	–	–
CCCCCC(=O)N[C@@H](Cc1ccccc1)C(=O)N[C@@H](CCCC)C(=O)N[C@@H](CC(C)C)C(=O)[C@@]1(C)CO1	22.7	4.04	–	–	–
CCCCCC(=O)N[C@H](C(=O)N[C@@H](CCCC)C(=O)N[C@@H](CC(C)C)C(=O)[C@@]1(C)CO1)C(C)C	134	4.11	10 to 47	40 to 60	inhibition at 0.05 µM [4]: 89%; Ki [9]: 3740 nM
CCCCCC(=O)N[C@@H](Cc1ccncc1)C(=O)N[C@@H](CCCC)C(=O)N[C@@H](Cc1ccccc1)C(=O)[C@@]1(C)CO1	< 0.283	3.87	–	–	–
CCCCCC(=O)NC(Cc1ccc(NC(=O)OC(C)(C)C)cc1)C(=O)N[C@@H](Cc1ccc(NC(=O)OC(C)(C)C)cc1)C(=O)N[C@@H](CC(C)C)C(=O)[C@@]1(C)CO1 (single isomer, unassigned)	118	13.5	–	–	–
CCCCCC(=O)N[C@@H](C(=O)N[C@@H](CCCC)C(=O)N[C@@H](CC(C)C)C(=O)[C@@]1(C)CO1)C(C)C	1240	3.27	10 to 47	40 to 60	inhibition at up to 0.001 µM (Plasmodium falciparum [6]): < 10%; IC50 (Plasmodium falciparum [11]): 130 nM; inhibition at 0.05 µM [4]: ≤ 10%; Ki [9]: 39200 nM; inhibition (Plasmodium falciparum [12]): 6%; inhibition (Plasmodium falciparum [13]): 45%; inhibition (Plasmodium falciparum [14]): 9%
CCCCCC(=O)N[C@H](Cc1ccc(N)cc1)C(=O)N[C@@H](Cc1ccc(N)cc1)C(=O)N[C@@H](Cc1ccccc1)C(=O)[C@@]1(C)CO1	952	68.2	–	–	–
CCCCCC(=O)N[C@@H](Cc1c[nH]c2ccccc12)C(=O)N[C@@H](CCCC)C(=O)N[C@@H](CC(C)C)C(=O)[C@@]1(C)CO1	–	3.11	–	–	–

Reference: ChEMBL document CHEMBL4038319, “Development of a Potent Inhibitor of the Plasmodium Proteasome with Reduced Mammalian Toxicity” (J Med Chem, 2017)
